These results are taken from ChEMBL document CHEMBL3526048, “In vitro metabolism of rivoglitazone, a novel peroxisome proliferator-activated receptor γ agonist, in rat, monkey, and human liver microsomes and freshly isolated hepatocytes” (Drug Metab Dispos, 2011).

Data set [1] deals with Liver microsome. Put plainly: Drug level in Sprague-Dawley rat liver microsomes treated with [14C]-rivoglitazone at 20 uM after 2 hrs by radio-HPLC/LC-MS/MS analysis in presence of NADPH-generating system/SAM. The class given is ADME. In short, it runs like this: (§1)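 Pooled male liver microsomes (1 mg/ml protein; rat from 94 Sprague-Dawley, monkey from 8 cynomolgus, human from 23 donors) were incubated with [¹⁴C]rivoglitazone (20 μM). Buffer: 10 mM potassium phosphate (pH 7.4). Cofactors: NADPH-generating system (2 mM NADP⁺, 20 mM G6P, 2 U/ml G6PDH, 10 mM MgCl₂), with or without 2 mM SAM. Incubation 2 h at 37°C with shaking; controls lacked NADPH system and SAM alone. Acetonitrile stop, radio-HPLC plus LC-MS.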
For orientation: Liver microsomes are vesicles of endoplasmic reticulum, rich in cytochrome P450 enzymes.

Data set [2] deals with Hepatocyte. Put plainly: Drug level in rat hepatocytes treated with [14C]-rivoglitazone at 30 uM after 3 hrs by radio-HPLC/LC-MS/MS analysis in presence of NADPH-generating system/SAM. The class given is ADME, cell-based.
Data set [3] is described as follows: Retention time of the compound by LC-MS/MS analysis. Format: physicochemical. A digest of the protocol:
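LC-MS/MS used a YMC-Pack ODS-A column (1.5 × 150 mm, 5 μm) at 30°C, 0.1 ml/min. Mobile phase was water and acetonitrile, each with 0.01% TFA. Gradient: 12→60% B over 30 min, →90% B over 5 min, hold 5 min. Detection was UV 220 nm with positive ESI Q-TOF (capillary 3300 V, cone 45 V), collision energy 20 eV and xenon as collision gas.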

In data set [4] the test system is Hepatocyte. Description: Drug level in human hepatocytes treated with [14C]-rivoglitazone at 30 uM after 3 hrs by radio-HPLC/LC-MS/MS analysis in presence of NADPH-generating system/SAM. Format: ADME, cell-based.
Data set [5] deals with Liver microsome. Put plainly: Drug level in human liver microsomes treated with [14C]-rivoglitazone at 20 uM after 2 hrs by radio-HPLC/LC-MS/MS analysis in presence of NADPH-generating system/SAM. Format: ADME. In short, it runs like this:
as §1

A short description of data set [6]: Drug level in cynomolgus monkey liver microsomes treated with [14C]-rivoglitazone at 20 uM after 2 hrs by radio-HPLC/LC-MS/MS analysis in presence of NADPH-generating system/SAM. The class given is ADME, Macaca fascicularis. In short, it runs like this: as §1
For a further data set, the target named is Cytochrome P450 2D6 (Homo sapiens, UniProt P10635). Put plainly: Activity of human CYP2D6 expressed in microsomes isolated from baculovirus infected insect cell assessed as enzyme-mediated compound formation treated with [14C]-rivoglitazone at 20 uM after 2 hrs by radio-HPLC/LC-MS/MS analysis in presence of NADPH-generating system and NADPH-generating system/SAM. The class given is ADME.
Cytochrome P450 2D6, sequence (P10635 whole entry): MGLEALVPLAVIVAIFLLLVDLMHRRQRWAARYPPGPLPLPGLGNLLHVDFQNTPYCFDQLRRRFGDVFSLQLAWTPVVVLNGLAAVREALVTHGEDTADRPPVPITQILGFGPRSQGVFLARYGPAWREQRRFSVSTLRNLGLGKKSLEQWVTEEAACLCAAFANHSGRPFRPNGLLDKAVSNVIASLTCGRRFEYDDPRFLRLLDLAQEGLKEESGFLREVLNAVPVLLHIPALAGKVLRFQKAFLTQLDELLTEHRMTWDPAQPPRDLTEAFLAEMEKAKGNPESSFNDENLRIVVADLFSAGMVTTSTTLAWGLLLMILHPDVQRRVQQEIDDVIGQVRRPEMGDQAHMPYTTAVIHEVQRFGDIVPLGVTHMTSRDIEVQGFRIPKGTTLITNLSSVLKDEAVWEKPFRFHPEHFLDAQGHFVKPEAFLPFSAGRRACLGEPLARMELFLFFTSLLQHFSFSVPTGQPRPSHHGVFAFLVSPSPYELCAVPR

The test system of data set [7] is Liver microsome. Put plainly: Drug level in human liver microsomes treated with [14C]-rivoglitazone at 20 uM after 2 hrs by radio-HPLC/LC-MS/MS analysis in presence of NADPH-generating system and NADPH-generating system/SAM. Format: ADME. A digest of the protocol: as §1
A further data set concerns the target Cytochrome P450 3A5 (Homo sapiens, UniProt P20815). Description: Activity of human CYP3A5 expressed in microsomes isolated from baculovirus infected insect cell assessed as enzyme-mediated compound formation treated with [14C]-rivoglitazone at 20 uM after 2 hrs by radio-HPLC/LC-MS/MS analysis in presence of NADPH-generating system and NADPH-generating system/SAM. Format: ADME. A digest of the protocol: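 cDNA-expressed human CYP3A5 in baculovirus-insect-cell microsomes (1 mg/ml protein) was incubated with [¹⁴C]rivoglitazone (20 μM) in 50 mM potassium phosphate (pH 7.4) or 100 mM Tris-HCl (pH 7.5). NADPH-generating system: 2 mM NADP⁺, 20 mM glucose 6-phosphate, 2 units/ml G6PDH, 10 mM MgCl₂. Incubation ran 2 h at 37°C with shaking; insect-cell control supersomes served as control. Acetonitrile stop, supernatant concentrated, then radio-HPLC, LC-MS and LC-MS/MS.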

The next data set deals with Cytochrome P450 3A4 (Homo sapiens, UniProt P08684). Put plainly: Activity of human CYP3A4 expressed in microsomes isolated from baculovirus infected insect cell assessed as enzyme-mediated compound formation treated with [14C]-rivoglitazone at 20 uM after 2 hrs by radio-HPLC/LC-MS/MS analysis in presence of NADPH-generating system and NADPH-generating system/SAM. Format: ADME.
Cytochrome P450 3A4, sequence (P08684 whole entry): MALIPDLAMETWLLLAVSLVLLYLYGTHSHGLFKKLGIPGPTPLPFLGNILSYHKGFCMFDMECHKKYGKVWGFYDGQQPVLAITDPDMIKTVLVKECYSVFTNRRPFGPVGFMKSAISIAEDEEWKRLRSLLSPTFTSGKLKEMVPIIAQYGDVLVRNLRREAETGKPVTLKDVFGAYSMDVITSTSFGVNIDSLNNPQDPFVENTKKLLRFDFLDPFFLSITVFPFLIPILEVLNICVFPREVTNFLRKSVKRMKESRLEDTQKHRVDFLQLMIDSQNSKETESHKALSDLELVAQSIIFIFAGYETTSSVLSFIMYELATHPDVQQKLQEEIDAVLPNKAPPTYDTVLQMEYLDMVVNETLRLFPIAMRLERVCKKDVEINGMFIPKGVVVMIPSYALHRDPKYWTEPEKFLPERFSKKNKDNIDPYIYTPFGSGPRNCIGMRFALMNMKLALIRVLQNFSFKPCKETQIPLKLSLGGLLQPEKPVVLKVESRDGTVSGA

Another data set addresses T1, Cytochrome P450 2C8 (Homo sapiens, UniProt P10632).
T1 sequence (P10632 whole entry): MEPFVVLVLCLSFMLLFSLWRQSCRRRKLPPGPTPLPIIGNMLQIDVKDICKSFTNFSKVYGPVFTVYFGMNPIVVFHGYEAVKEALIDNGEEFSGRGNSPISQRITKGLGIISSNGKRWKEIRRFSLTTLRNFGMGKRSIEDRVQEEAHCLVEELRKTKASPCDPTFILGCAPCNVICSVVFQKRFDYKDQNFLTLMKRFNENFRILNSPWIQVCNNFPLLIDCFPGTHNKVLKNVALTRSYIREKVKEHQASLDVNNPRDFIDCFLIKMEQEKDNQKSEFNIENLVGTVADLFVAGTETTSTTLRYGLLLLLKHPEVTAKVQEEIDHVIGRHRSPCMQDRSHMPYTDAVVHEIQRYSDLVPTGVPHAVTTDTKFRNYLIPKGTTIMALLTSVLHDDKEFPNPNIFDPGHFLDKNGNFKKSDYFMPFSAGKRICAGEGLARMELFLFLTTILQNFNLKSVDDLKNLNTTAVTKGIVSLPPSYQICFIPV
Put plainly: Activity of human CYP2C8 expressed in microsomes isolated from baculovirus infected insect cell assessed as enzyme-mediated compound formation treated with [14C]-rivoglitazone at 20 uM after 2 hrs by radio-HPLC/LC-MS/MS analysis in presence of NADPH-generating system and NADPH-generating system/SAM. Format: ADME. In short, it runs like this: (§2)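 Baculovirus/insect-cell microsomes expressing single human CYPs, 1 mg/ml protein, with 50 mM potassium phosphate (pH 7.4) or 100 mM Tris-HCl (pH 7.5). NADPH-generating system: 2 mM NADP⁺, 20 mM glucose 6-phosphate, 2 units/ml G6PDH, 10 mM MgCl₂. [¹⁴C]rivoglitazone at 20 μM, 2 h at 37°C with shaking. Control used insect-cell control supersomes. Stopped with acetonitrile; supernatant concentrated under nitrogen; metabolites analysed by radio-HPLC, LC-MS and LC-MS/MS.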

Another data set deals with Cytochrome P450 2C9 (Homo sapiens, UniProt P11712). Put plainly: Activity of human CYP2C9 expressed in microsomes isolated from baculovirus infected insect cell assessed as enzyme-mediated compound formation treated with [14C]-rivoglitazone at 20 uM after 2 hrs by radio-HPLC/LC-MS/MS analysis in presence of NADPH-generating system and NADPH-generating system/SAM. The class given is ADME.
Cytochrome P450 2C9, sequence (P11712 whole entry): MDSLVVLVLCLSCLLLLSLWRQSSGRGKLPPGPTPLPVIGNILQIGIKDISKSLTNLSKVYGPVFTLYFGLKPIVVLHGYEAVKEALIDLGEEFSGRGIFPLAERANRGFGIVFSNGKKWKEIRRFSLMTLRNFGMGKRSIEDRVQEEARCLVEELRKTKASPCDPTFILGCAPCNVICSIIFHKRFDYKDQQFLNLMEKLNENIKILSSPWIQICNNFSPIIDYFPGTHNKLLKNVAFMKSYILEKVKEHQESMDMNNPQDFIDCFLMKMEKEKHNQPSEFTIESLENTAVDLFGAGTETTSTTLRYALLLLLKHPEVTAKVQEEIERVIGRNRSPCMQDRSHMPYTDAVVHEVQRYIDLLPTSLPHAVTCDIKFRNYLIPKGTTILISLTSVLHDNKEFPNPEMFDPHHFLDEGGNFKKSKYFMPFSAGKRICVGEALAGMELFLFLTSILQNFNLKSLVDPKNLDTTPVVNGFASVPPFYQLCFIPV

The target of the next data set is T2, Cytochrome P450 1A2 (Homo sapiens, UniProt P05177).
T2 sequence (P05177 whole entry): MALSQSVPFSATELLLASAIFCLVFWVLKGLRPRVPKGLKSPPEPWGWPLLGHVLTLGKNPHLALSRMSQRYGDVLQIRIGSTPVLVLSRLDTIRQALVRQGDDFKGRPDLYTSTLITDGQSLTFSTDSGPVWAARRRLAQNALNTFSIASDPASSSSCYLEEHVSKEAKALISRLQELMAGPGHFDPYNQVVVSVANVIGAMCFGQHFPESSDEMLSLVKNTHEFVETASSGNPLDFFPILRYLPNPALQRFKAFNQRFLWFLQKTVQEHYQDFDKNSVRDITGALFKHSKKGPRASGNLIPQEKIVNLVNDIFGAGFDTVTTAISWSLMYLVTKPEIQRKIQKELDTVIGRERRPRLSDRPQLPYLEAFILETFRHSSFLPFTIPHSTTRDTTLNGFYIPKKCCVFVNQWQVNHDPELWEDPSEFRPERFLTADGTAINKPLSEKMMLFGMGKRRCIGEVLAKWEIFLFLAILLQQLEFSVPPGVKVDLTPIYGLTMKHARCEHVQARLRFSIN
Description: Activity of human CYP1A2 expressed in microsomes isolated from baculovirus infected insect cell assessed as enzyme-mediated compound formation treated with [14C]-rivoglitazone at 20 uM after 2 hrs by radio-HPLC/LC-MS/MS analysis in presence of NADPH-generating system and NADPH-generating system/SAM. The class given is ADME. In short, it runs like this: as §2

Data set [8] deals with Liver microsome. Put plainly: Drug level in Sprague-Dawley rat liver microsomes treated with [14C]-rivoglitazone at 20 uM after 2 hrs by radio-HPLC/LC-MS/MS analysis in presence of NADPH-generating system and NADPH-generating system/SAM. The class given is ADME. A digest of the protocol:
as §1

The target in another data set is Cytochrome P450 2C19 (Homo sapiens, UniProt P33261). Description: Activity of human CYP2C19 expressed in microsomes isolated from baculovirus infected insect cell assessed as enzyme-mediated compound formation treated with [14C]-rivoglitazone at 20 uM after 2 hrs by radio-HPLC/LC-MS/MS analysis in presence of NADPH-generating system and NADPH-generating system/SAM. The class given is ADME. In short, it runs like this: as §2
Cytochrome P450 2C19, sequence (P33261 whole entry): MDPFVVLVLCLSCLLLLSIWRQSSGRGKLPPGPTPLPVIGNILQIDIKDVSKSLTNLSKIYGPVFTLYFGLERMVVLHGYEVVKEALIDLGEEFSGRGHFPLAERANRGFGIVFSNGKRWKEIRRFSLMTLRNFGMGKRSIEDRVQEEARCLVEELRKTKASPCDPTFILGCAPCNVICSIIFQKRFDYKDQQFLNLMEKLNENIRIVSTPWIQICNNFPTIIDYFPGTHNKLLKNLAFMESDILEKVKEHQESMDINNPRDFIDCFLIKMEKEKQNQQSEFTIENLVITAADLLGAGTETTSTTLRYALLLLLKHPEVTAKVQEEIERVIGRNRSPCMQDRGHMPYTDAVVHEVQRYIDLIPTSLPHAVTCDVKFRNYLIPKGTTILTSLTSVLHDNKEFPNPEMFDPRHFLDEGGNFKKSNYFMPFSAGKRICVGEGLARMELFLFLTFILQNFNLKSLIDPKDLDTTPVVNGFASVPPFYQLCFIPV

A short description of data set [9]: Drug level in cynomolgus monkey liver microsomes treated with [14C]-rivoglitazone at 20 uM after 2 hrs by radio-HPLC/LC-MS/MS analysis in presence of NADPH-generating system and NADPH-generating system/SAM. Format: ADME, Macaca fascicularis. In short, it runs like this: as §1
Data set [10] has as its system Hepatocyte. Put plainly: Drug level in human hepatocytes treated with [14C]-rivoglitazone at 30 uM after 3 hrs by radio-HPLC/LC-MS/MS analysis in presence of NADPH-generating system and NADPH-generating system/SAM. Format: ADME, cell-based.
Data set [11] deals with Hepatocyte (Macaca fascicularis). Description: Drug level in monkey hepatocytes treated with [14C]-rivoglitazone at 30 uM after 3 hrs by radio-HPLC/LC-MS/MS analysis in presence of NADPH-generating system and NADPH-generating system/SAM. The settings on record: cynomolgus monkey.
Data set [12] deals with Hepatocyte. Description: Drug level in rat hepatocytes treated with [14C]-rivoglitazone at 30 uM after 3 hrs by radio-HPLC/LC-MS/MS analysis in presence of NADPH-generating system and NADPH-generating system/SAM. The class given is ADME, cell-based.

Cytochrome P450 3A5, sequence (P20815 whole entry): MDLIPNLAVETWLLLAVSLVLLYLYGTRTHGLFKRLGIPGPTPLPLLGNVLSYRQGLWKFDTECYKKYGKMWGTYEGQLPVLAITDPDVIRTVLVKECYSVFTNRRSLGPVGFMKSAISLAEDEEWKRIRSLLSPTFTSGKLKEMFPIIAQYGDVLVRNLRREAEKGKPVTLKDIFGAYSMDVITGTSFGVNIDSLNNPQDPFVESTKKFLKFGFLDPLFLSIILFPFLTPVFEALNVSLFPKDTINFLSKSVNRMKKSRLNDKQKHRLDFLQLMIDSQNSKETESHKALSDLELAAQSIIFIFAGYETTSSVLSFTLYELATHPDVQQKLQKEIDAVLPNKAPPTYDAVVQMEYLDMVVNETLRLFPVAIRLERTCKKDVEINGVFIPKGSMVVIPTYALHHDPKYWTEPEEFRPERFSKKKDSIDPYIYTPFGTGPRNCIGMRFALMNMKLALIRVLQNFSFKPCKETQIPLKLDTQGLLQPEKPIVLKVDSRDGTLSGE

For the compound `COc1ccc2nc(COc3ccc(CC(C(N)=O)[S+](C)[O-])cc3)n(C)c2c1` (configuration not stated), the Drug metabolism result (in the data set on Liver microsome [1]; with Hepatocyte [2]; with Hepatocyte [4]; in the data set with Liver microsome [5]; in [6]) was “metabolite_detected” in each case. In [3], this compound gave a Retention_time of 16.1 min.
Turning to `COc1ccc2nc(COc3ccc(CC(O)C(N)=O)cc3)n(C)c2c1` (configuration not stated), the Drug metabolism entry on Cytochrome P450 2D6, in the data set with Liver microsome [7], at Cytochrome P450 3A5, at Cytochrome P450 3A4, on Cytochrome P450 2C8 and at Cytochrome P450 2C9 was “metabolite_detected” each time. For the same compound, the Drug metabolism result (at Cytochrome P450 1A2; in the data set on Liver microsome [8]; at Cytochrome P450 2C19; in data set [9]) was “metabolite_detected” each time. Moreover, the Retention_time in [3] is recorded as 16.3 min.
On to `Cn1c(COc2ccc(CC3SC(=O)NC3=O)cc2)nc2ccc(O)cc21` (configuration not stated), for which the Drug metabolism result on Cytochrome P450 2D6, with Hepatocyte [10], in the data set on Liver microsome [7], at Cytochrome P450 3A5, at Cytochrome P450 3A4 and on Cytochrome P450 2C8 was “metabolite_detected” each time. Besides, the Drug metabolism result (on Cytochrome P450 2C9; at Cytochrome P450 1A2; with Liver microsome [8]; at Cytochrome P450 2C19; in data set [11]; in the data set on Hepatocyte [12]) was “metabolite_detected” throughout. Also, the Drug metabolism result in data set [9] is listed as “metabolite_detected”. Moreover, the Retention_time in [3] is listed as 19.2 min.
For the compound `COc1ccc2nc(COc3ccc(CC(C(N)=O)S(C)(=O)=O)cc3)n(C)c2c1` (configuration not stated), the Drug metabolism result (in the data set on Liver microsome [1]; in the data set on Hepatocyte [2]; with Hepatocyte [4]; in the data set on Liver microsome [5]; in [6]) was “metabolite_detected” throughout. The Retention_time in data set [3] stood at 18.1 min.
On to `COc1ccc2nc(COc3ccc(CC(S)C(N)=O)cc3)n(C)c2c1` (configuration not stated), for which the Drug metabolism entry on Cytochrome P450 2D6, in the data set with Liver microsome [7], at Cytochrome P450 3A5, on Cytochrome P450 3A4, on Cytochrome P450 2C8 and on Cytochrome P450 2C9 was “metabolite_detected” each time. Further, the Drug metabolism result (on Cytochrome P450 1A2; with Liver microsome [8]; at Cytochrome P450 2C19; in [9]) was “metabolite_detected” in each case. For the same compound, the Retention_time in [3] is reported as 20.2 min.
For the compound `COc1ccc2nc(COc3ccc(CC4(O)SC(=O)NC4=O)cc3)n(C)c2c1` (configuration not stated), the Drug metabolism result at Cytochrome P450 2D6, in the data set on Hepatocyte [10], with Liver microsome [7], on Cytochrome P450 3A5, at Cytochrome P450 3A4 and on Cytochrome P450 2C8 was “metabolite_detected” each time. Moreover, the Drug metabolism result (on Cytochrome P450 2C9; at Cytochrome P450 1A2; in the data set with Liver microsome [8]; at Cytochrome P450 2C19; in [11]; with Hepatocyte [12]) was “metabolite_detected” in each case. For the same compound, in data set [9], the Drug metabolism entry is “metabolite_detected”. Moreover, in [3], the Retention_time is reported as 21.5 min.
